Measured values: ChEMBL document CHEMBL1139963, “Boswellic acids and glucosamine show synergistic effect in preclinical anti-inflammatory study in rats” (2007)
Active and inactive are the calls of the source. The rule behind the calls is not given here.

Columns and labels:
Rattus norvegicus [1] = assay: Antiinflammatory activity against carrageenan-induced paw edema in Wistar rat assessed as reduction of paw edema at 250 mg/kg after 3 hrs relative to control; type: functional
How it was run: (§1)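 Rats, five per group, were dosed orally with suspensions in 2% gum acacia. After 45 min, freshly prepared 10 mg/ml carrageenan was injected subplantar into the left hind paw, with saline in the contralateral paw. Paw volume was measured by volume differential meter immediately and hourly to 4 h. Percent protection was calculated versus control. Data are means ± SE, analysed by Student's t-test.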

Rattus norvegicus [2] = assay: Antiinflammatory activity against carrageenan-induced paw edema in Wistar rat assessed as reduction of paw edema at 250 mg/kg after 4 hrs relative to control; type: functional; how it was run: as §1
Rattus norvegicus [3] = assay: Antiarthritic activity against Mycobacterium tuberculosis-induced rat arthritic model assessed as inhibition of chronic phase inflammation at 250 mg/kg relative to control; type: functional
How it was run: (§2)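 Adjuvant arthritis in rats, five per group. A 5 mg/ml suspension of heat-killed Mycobacterium tuberculosis in liquid paraffin was injected subplantar into the left hind foot. Oral dosing ran from one day before immunization to day 13. Paw volume was measured on alternate days, and percent change was calculated versus the vehicle control. The chronic phase begins after day 8. Data are means ± SE, analysed by Student's t-test.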

Rattus norvegicus [4] = assay: Antiinflammatory activity against carrageenan-induced paw edema in Wistar rat assessed as reduction of paw edema at 250 mg/kg relative to control; type: functional, organism-based; parameters: dose 250 mg/kg; how it was run: as §1
Rattus norvegicus [5] = assay: Antiarthritic activity against Mycobacterium tuberculosis-induced rat arthritic model at 250 mg/kg relative to control; type: functional, organism-based; parameters: dose 250 mg/kg; how it was run: as §2
Rattus norvegicus [6] = assay: Antiinflammatory activity against carrageenan-induced paw edema in Wistar rat assessed as reduction of paw edema at 100 mg/kg relative to control; type: functional; parameters: scale not given: the % may be the effect or the level left; how it was run: as §1
Rattus norvegicus [7] = assay: Antiarthritic activity against Mycobacterium tuberculosis-induced rat arthritic model assessed as inhibition of chronic phase inflammation at 100 mg/kg relative to control; type: functional, organism-based; parameters: dose 100 mg/kg; how it was run: as §2
Rattus norvegicus [8] = assay: Antiarthritic activity against Mycobacterium tuberculosis-induced rat arthritic model assessed as inhibition of acute phase inflammation at 100 mg/kg relative to control; type: functional, organism-based; parameters: dose 100 mg/kg; how it was run: as §2

| SMILES | inhibition in vivo at 250 mg/kg (Rattus norvegicus [1]) [%] | inhibition in vivo at 250 mg/kg (Rattus norvegicus [2]) [%] | inhibition in vivo at 250 mg/kg (Rattus norvegicus [3]) [%] | Activity (Rattus norvegicus [4]) | Activity (Rattus norvegicus [5]) | Activity (Rattus norvegicus [6]) [%] | Activity (Rattus norvegicus [7]) | Activity (Rattus norvegicus [8]) |
| --- | --- | --- | --- | --- | --- | --- | --- | --- |
| CC1(C)CC[C@]2(C)CC[C@]3(C)C(=CC[C@@H]4[C@@]5(C)CC[C@@H](O)[C@](C)(C(=O)O)[C@@H]5CC[C@]43C)[C@@H]2C1 | 28.6 | 25.8 | 36.4 | – | – | – | – | – |
| C[C@H]1[C@H](C)CC[C@]2(C)CC[C@]3(C)C(=CC(=O)[C@@H]4[C@@]5(C)CC[C@@H](O)[C@](C)(C(=O)O)[C@@H]5CC[C@]43C)[C@H]12 | – | – | – | Active | Active | – | – | – |
| CC(C)Cc1ccc([C@H](C)C(=O)O)cc1 [DEXIBUPROFEN] | – | – | – | – | – | 55.64 | Active | Active |
| N[C@@H]1[C@@H](O)[C@H](O)[C@@H](CO)O[C@H]1O [GLUCOSAMINE] | 15.2 | 16.1 | 21.6 | – | – | – | – | – |
| C[C@H]1[C@H](C)CC[C@]2(C)CC[C@]3(C)C(=CC[C@@H]4[C@@]5(C)CC[C@@H](O)[C@](C)(C(=O)O)[C@@H]5CC[C@]43C)[C@H]12 [BOSWELLIC ACID] | 28.6 | 25.8 | 36.4 | – | – | – | – | – |
